Compounds with a hit are over-represented: about 2.1% of the library has one in this group of screens.
Pemphigus Ab inh = inhibitors of pemphigus antibody binding to DSG3, primary screen, biochemical, bead-based, flow cytometry, scFv-GFP. binding (percent of control), % at 10 µM. Desmoglein-3 (Homo sapiens), P32926. 310,000 tested, 0.48% active. DSG3-coupled beads, scFv-anti-DSG3-GFP binding; hits give low values;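 active = binding more than 3 SD below its plate's average and above zero; inconclusive = below that plate limit but binding exactly zero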;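 also: hits lower antibody fragment binding to DSG3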
Runt-CBFb FRET = inhibitors of RUNX1 Runt–CBFb binding, primary screen, biochemical, FRET, Cerulean-Runt, Venus-CBFb, uHTS. Runt-related transcription factor 1 (Homo sapiens) + Core-binding factor subunit beta …. Cerulean-Runt/Venus-CBFb FRET ratio 530/480, 1 h. inhibition, % at 20 µM. 220,000 tested, 0.46% active. AID 1496, 2009;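 active = inhibition over about 50% at 20 µM in the single-dose screen, limit read from the data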;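 also: 0% = DMSO wells and 100% = excess unlabeled CBFb competitor control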
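Measured by: fluorescence energy transfer, 422 nm excitation, 530/480 nm emission; Assay system: Cerulean-Runt domain; Medium: Tris pH 7.5 buffer with BSA; Measure: loss of energy transfer signal; Controls: 5 µM unlabeled CBFb as full-inhibition high control; Incubation: protein complex preformed 1 h, compound exposure 1 h, room temperature, dark.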
RanGTP-Impb inh = inhibitors of RanGTP-importin-beta interaction, primary screen, biochemical, FRET, CFP-Ran, YFP-importin-beta, homogeneous; inhibition, % (test concentration not listed); 300,000 tested, 1.1% active; cell-free CFP-Ran/YFP-importin-beta FRET ratio;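 active = more than half of the replicate wells show a fall in the fluorescence ratio signal beyond about 16%, limit read from the data, passing the limit was not always enough; inconclusive = exactly half of the replicate wells pass the set limit; inactive = fewer than half of replicates pass the limit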;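 also: 0% = DMSO wells and 100% = Ran loaded with GDP instead of GTP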
Hck Nef HTS = inhibitors of Nef-activated human Hck kinase, primary screen, biochemical, Z-Lyte FRET, 384-well, Hck-YEEI. AID 463187, 2010. inhibition, % at 20 µM. 220,000 tested, 0.68% active. Recombinant Hck-YEEI plus Nef, Z-Lyte FRET kinase assay;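 active = Hck-Nef kinase inhibition above about 50%, limit read from the data; inactive = inhibition below that limit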;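 also: 0% = DMSO with Hck plus Nef and 100% = Hck alone without Nef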
Runt-SMMHC FRET = inhibitors of RUNX1 Runt–CBFb-SMMHC binding, primary screen, biochemical, FRET, Cerulean-Runt, Venus-CBFb-SMMHC, uHTS; Runt-related transcription factor 1 (Homo sapiens) + Core-binding factor subunit beta …; Cerulean-Runt/Venus-CBFb-SMMHC FRET ratio 530/480, 1 h; inhibition, % at 20 µM; 220,000 tested, 0.74% active; AID 1434, 2008;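 active = mean inhibition across duplicate retests at 20 µM reaching about 50%, limit read from the data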;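 also: 0% = DMSO wells and 100% = wells with excess untagged CBFb-SMMHC; inhibitors lower the FRET ratio by blocking Runt binding to CBFb-SMMHC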
p-CIP stab down = p/CIP-EGFP fusion destabilizers, primary screen, fluorescence, F442A cells | 16 h | decrease of EGFP signal, % at 10 µM | 290,000 tested, 0.01% active | AID 1984, 2009;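 active = EGFP signal decrease of at least 30% at 10 µM or well 3 SD below plate mean, unless failing retest; inactive = the rest, including hits failing retest or dose response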
YIC FRET counter = YIC intramolecular FRET probe signal interference, dose response, counter-screen for RanGTP-importin-beta inhibitor project, biochemical, fluorescence FRET. shares compounds with RanGTP-Impb inh. Purified YIC probe, intramolecular FRET ratio YFP/CFP. IC50, µM. 1,000 tested, 40% active. AID 435026, 2010;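 active = fitted half-maximal inhibitory concentration no more than tenfold above the top dose tested; inconclusive = flat fit with 30 to 70% activity, or poor fit; inactive = half-maximal concentration beyond tenfold above the top dose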
An asterisk follows results filed as active; ? = inconclusive; nt = not tested or not shown.

SMILES	Pemphigus Ab inh	Runt-CBFb FRET	RanGTP-Impb inh	Hck Nef HTS	Runt-SMMHC FRET	p-CIP stab down	YIC FRET counter
C=CCN1C(=O)C2C(C(=O)NC3CCCC3)C3C=CC2(O3)C1C(=O)NC1CCCC1 (configuration not stated)	105.6	nt	-3.7	nt	nt	2.9	nt
CCc1ccc2nc(NC(=O)c3ccc(N4C(=O)CCC4=O)cc3)sc2c1	92.5	1.2	5.8	22.3	0.2	1.4	nt
Cn1c(=S)ccc2ccccc21	95.1	0.4	-2.3	7.0	3.4	-1.7	nt
CCC1=[N+](CC(=O)c2ccc(C)cc2)CCn2cccc21	nt	-8.7	-3.8	23.3	-25.3	-12.6	nt
Cn1c(-c2c(N)n(CCc3ccccc3)c3nc4ccccc4nc23)nc2ccccc21	104.6	-13.2	-29.3	-4.6	-43.4	-7.5	nt
COC(=O)c1c(C(=O)OC)c(-c2ccc(Br)cc2)n2c1CS(=O)C2 (configuration not stated)	101.2	nt	2.9	nt	nt	-6.2	nt
COCCCNc1nc2c(c(=O)n(Cc3ccc(F)cc3)c(=O)n2C)n1C	92.3	nt	1.1	nt	nt	-9.9	nt
COc1ccc(NC(=O)COC(C)=O)cc1Cl	99.6	1.0	20.6*	0.5	-1.1	-0.6	>50
CC(C)(C)c1ccc(S(=O)(=O)NCC(=O)N2CCN(C(=O)c3ccco3)CC2)cc1	98.8	-2.2	20.6*	10.2	-1.1	11.2	>50
O=C(CSc1ncnc2c1oc1ccccc12)Nc1nc2ccccc2s1	100.0	1.0	4.3	0.4	1.5	-16.9	nt
N#Cc1c(N)nc2c(c1-c1ccccc1)CCC2	103.5	5.1	28.9*	35.6	14.8	-18.0	9.8*
O=C(O)c1ccccc1C(=O)Nc1ccc(Br)c2cccnc12	103.5	16.0	17.1*	6.4	3.6	12.1	>50
COc1ccc(OC)c(C2Nc3c(Cl)ccc(C(=O)O)c3C3C=CCC32)c1 (configuration not stated)	98.2	20.9	-0.4	-6.9	14.1	1.4	nt
Fc1ccccc1N1CC(c2ccccc2)C(c2cccs2)=N1 (configuration not stated)	123.8	27.5	19.5*	39.0	61.6*	1.1	13.9*
O=C(COc1ccccc1)NCc1ccco1	115.1	nt	nt	nt	nt	nt	nt
COc1ccc(C(CNC(=O)CN2C(=O)NC3(CCCC3)C2=O)N(C)C)cc1 (configuration not stated)	97.6	nt	1.2	nt	nt	-16.7	nt
Cc1ccc(C(=O)Nc2ncc(Cc3ccc(F)cc3)s2)o1	97.9	-2.5	27.7*	0.0	2.9	-11.1	>50
CCn1c(SCc2nc(-c3ccccc3)no2)nnc1-c1cccs1	nt	-0.6	23.7*	-1.3	1.4	-5.7	>50
CCN(CC)c1ccc2cc(-c3nnc(-c4ccc(Br)cc4)o3)c(=O)oc2c1	nt	nt	nt	-3.7	nt	nt	nt
CCOC(=O)N1CCN(C(=O)c2ccc3c(SCC(=O)O)c4c(nc3c2)CCCC4)CC1	94.4	2.0	-0.5	18.2	2.4	-10.6	nt
O=C(NCCN1CCCC1)c1ccc(Cl)cc1	89.2	0.1	-3.5	37.8	-1.0	-4.7	nt
CC(C)OC(=O)c1nnn(-c2nonc2N)c1CN1CCCCCC1	85.2	-3.4	23.5*	1.0	-4.5	-7.4	>50
O=C(O)C1Nc2c(cccc2C(F)(F)F)C2C=CCC12 (configuration not stated)	nt	nt	-1.4	nt	nt	-7.2	nt
COc1ccccc1Nc1nc(-c2ccccc2)nc2ccccc12	107.6	-2.4	-0.9	4.8	2.8	2.6	nt
COc1ccc(CCn2c(C)nc3ccccc3c2=O)cc1OC	106.7	2.5	23.4*	21.3	-0.9	3.1	>50
SMILES	Pemphigus Ab inh	Runt-CBFb FRET	RanGTP-Impb inh	Hck Nef HTS	Runt-SMMHC FRET	p-CIP stab down	YIC FRET counter
CC1C=CCC2C(=O)N(c3ccccc3OC(=O)c3cccs3)C(=O)C12 (configuration not stated)	97.8	-0.5	21.5*	18.0	-1.2	-10.9	>50
Cc1ccc(C(=O)N/N=C\c2ccc(-c3ccc([N+](=O)[O-])cc3)o2)cn1	118.8	-5.7	-8.3	22.0	-25.3	-1.9	nt
O=C(Nc1nonc1NC(=O)c1cccs1)c1cccs1	100.7	0.4	21.1*	12.3	-0.9	-7.2	>50
Cc1ccc(OCC(=O)c2cc(C)n(CC(F)(F)F)c2C)c([N+](=O)[O-])n1	98.9	17.4	19.8*	22.5	9.4	0.8	>50
COc1ccc(CCNC(=O)COC(=O)c2cc(Cl)nc(Cl)c2)cc1	101.3	nt	nt	nt	nt	nt	nt
Cc1cc(N2CCOCC2)nc2ccc(Cl)cc12	98.5	nt	5.4	nt	nt	1.3	nt
c1ccc2sc(NC3=NCN(CCN4CCOCC4)CN3)nc2c1	77.5*	-1.9	28.3*	22.6	0.8	0.3	>50
COc1cc([C@@H]2[C@H]3CN(C)CC=C3C(C#N)=C(N)C2(C#N)C#N)cc2c1OCO2	99.3	29.5	23.9*	10.0	62.0*	-22.6	5.69*
COC(=O)c1ccc(NC(=O)C(=O)N2CCN(C(=S)Nc3ccccc3OC)CC2)cc1	100.9	-1.0	19.5*	5.6	2.9	-7.9	>50
CCOc1ccc(NC(=O)CN(C)C(=O)c2c(C)nn(-c3ccc(F)cc3)c2Cl)cc1OCC	101.2	nt	?	nt	nt	nt	nt
CCc1cc(=O)n2c([nH]c3ccccc32)c1C#N	95.0	6.6	-5.0	5.8	5.3	-9.4	nt
COc1ccc(S(=O)(=O)N2CCCCCC2)cc1C(=O)NCc1ccc(C)cc1	95.0	nt	nt	nt	nt	nt	nt
N#Cc1c(N)n(CCNC(=O)c2ccc(Cl)cc2)c2nc3ccccc3nc12	105.6	94.0*	27.9*	11.9	43.7	-6.1	2.04*
CCOc1ccc(S(=O)(=O)N2CCCCC2)cc1NC(=O)CN1C(=O)NC(C)(c2ccc(C)cc2)C1=O (configuration not stated)	94.8	nt	?	nt	nt	nt	nt
c1ccc(Nc2nc3ccccc3n3nnnc23)cc1	123.9	21.6	35.6*	6.5	44.5	-16.8	24*
Cc1ccc(N2NC(=O)/C(=C\c3cc4c(cc3[N+](=O)[O-])OCO4)C2=O)cc1C	96.7	13.2	24.8*	14.7	6.7	-3.8	>50
CC(/C=C/c1ccc2c(c1)OCO2)=N\NC(=O)c1ccccc1	102.7	0.9	0.1	-0.7	-3.0	12.2	nt
COc1cc(NC(=O)C2CC2)c(OC)cc1NC(=O)c1ccco1	95.7	nt	18.7*	nt	nt	-15.1	>50
